In ChEMBL document CHEMBL1122845, “Inhibitors of blood platelet aggregation. Effects of some 1,2-benzisothiazol-3-ones on platelet responsiveness to adenosine diphosphate and collagen” (J Med Chem, 1985):

Legend:
Rattus norvegicus [1] = experiment: The compound was tested ex vivo at a dose of 0.15 mmol/kg for ADP induced platelet aggregation in rat; type: functional
How it was run: (§1)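 Fasted male rats (~200 g) or guinea pigs (~300 g), n=5-10, dosed orally (5 mL/kg) in 1% methylcellulose; methylcellulose alone as control. Killed with CO2 after 2 h. Vena cava blood citrated (102 mM rat, 129 mM guinea pig); PRP adjusted to 800000/µL (rat) or 500000/µL (guinea pig). EC25 for first-phase ADP aggregation (max 8 µM) interpolated from two 2-fold-spaced ADP levels. Dose ratio = treated/control mean EC25; Student's t-test. Some groups tested as pooled PRP.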

Rattus norvegicus [2] = experiment: The compound was tested ex vivo at a dose of 0.15 mmol/kg for collagen induced platelet aggregation in rat; type: functional
How it was run: (§2)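 Male rats (~200 g) or guinea pigs (~300 g), overnight fasted, n=5-10, received compound orally in 1% methylcellulose (5 mL/kg); vehicle-only controls. After 2 h, CO2 kill and vena cava blood into citrate (102 mM rat, 129 mM guinea pig). PRP set to 800000/µL (rat) or 500000/µL (guinea pig). Collagen EC50 (response of 50 mm; max 50 µg/mL) interpolated from a log plot. Dose ratio = treated/control mean EC50; t-test. Pooled PRP sometimes used.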

Cavia porcellus [3] = experiment: Ex vivo inhibition of ADP induced guinea pig platelet aggregation following 0.08 mmol/kg administration.; type: functional; how it was run: as §1
Cavia porcellus [4] = experiment: Ex vivo inhibition of collagen induced guinea pig platelet aggregation following 0.08 mmol/kg administration.; type: functional; how it was run: as §2
Cavia porcellus [5] = experiment: The compound was tested ex vivo at a dose of 0.04 mmol/kg for ADP induced platelet aggregation in guinea pig; type: functional; how it was run: as §1
Cavia porcellus [6] = experiment: The compound was tested ex vivo at a dose of 0.04 mmol/kg for collagen induced platelet aggregation in guinea pig; type: functional; how it was run: as §2
Homo sapiens [7] = species on record: Homo sapiens; experiment: In vitro inhibitory activity against human platelet aggregation in the presence of Adenosine diphosphate; type: functional
How it was run: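 Human citrated PRP, platelet count adjusted to 350000/µL with autologous platelet-poor plasma. 90 µL PRP preincubated 3 min at 37 °C with compound or saline (DMF vehicle where needed), stirred at 1100 rpm. ADP chosen per preparation to give a clear first-phase response (typically 1 µM). Photometric read-out: maximum rise in light transmission within 1 min. IC50 determined.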

Homo sapiens [8] = species on record: Homo sapiens; experiment: (§3) In vitro inhibitory activity against human platelet aggregation in the presence of collagen; type: functional, organism-based
Rattus norvegicus [9] = experiment: The compound was tested ex vivo at a dose of 0.08 mmol/kg for ADP induced platelet aggregation in rat; type: functional; how it was run: as §1
Rattus norvegicus [10] = experiment: The compound was tested ex vivo at a dose of 0.08 mmol/kg for collagen induced platelet aggregation in rat; type: functional; how it was run: as §2
Rattus norvegicus [11] = experiment: The compound was tested ex vivo at a dose of 0.3 mmol/kg for ADP induced platelet aggregation in rat; type: functional; how it was run: as §1
Rattus norvegicus [12] = experiment: The compound was tested ex vivo at a dose of 0.3 mmol/kg for collagen induced platelet aggregation in rat; type: functional; how it was run: as §2
Homo sapiens [13] = species on record: Homo sapiens; experiment: as §3; type: functional
How it was run: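 Aggregation measured photometrically in human citrated PRP (350000 platelets/µL, stirred at 1100 rpm). Compound or saline preincubated 3 min at 37 °C. Collagen at a just-maximal level chosen for each sample (typically 0.7-1.4 µg/mL). Maximum increase in light transmission measured. IC50 = concentration giving 50% inhibition.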

Cavia porcellus [14] = experiment: The compound was tested at a dose of 0.08 mmol/kg ex vivo for collagen induced platelet aggregation in guinea pig; type: functional; how it was run: as §2
Cavia porcellus [15] = experiment: The compound was tested ex vivo at a dose of 0.15 mmol/kg for ADP induced platelet aggregation in guinea pig; type: functional; how it was run: as §1
Cavia porcellus [16] = experiment: The compound was tested ex vivo at a dose of 0.15 mmol/kg for collagen induced platelet aggregation in guinea pig; type: functional; how it was run: as §2
Cavia porcellus [17] = species on record: Cavia porcellus; experiment: The compound was tested ex vivo for ADP induced platelet aggregation in guinea pig; type: functional; how it was run: as §1
Cavia porcellus [18] = species on record: Cavia porcellus; experiment: The compound was tested ex vivo for collagen induced platelet aggregation in guinea pig; type: functional; how it was run: as §2
Rattus norvegicus [19] = experiment: The compound was tested at a dose of 0.15 mmol/kg ex vivo for collagen induced platelet aggregation in rat; type: functional; how it was run: as §2
Rattus norvegicus [20] = experiment: The compound was tested ex vivo at a dose of 0.15 mmol/kg for ADP induced platelet aggregation in rat
Cavia porcellus [21] = experiment: The compound was tested ex vivo at a dose of 0.08 mmol/kg for ADP induced platelet aggregation in guinea pig; type: functional; how it was run: as §1
Cavia porcellus [22] = experiment: The compound was tested ex vivo at a dose of 0.08 mmol/kg for collagen induced platelet aggregation in guinea pig; type: functional; how it was run: as §2

CCN(CC)CCn1sc2ccccc2c1=O
Activity (Rattus norvegicus [1]): 1.3 | Activity (Rattus norvegicus [2]): 2.6

O=c1c2ccccc2sn1CCCCN1CCCC1
Activity (Cavia porcellus [3]): 1.4 | Activity (Cavia porcellus [4]): 1.9

O=c1c2cc(Cl)c(Cl)cc2sn1CCN1CCCC1
Activity (Rattus norvegicus [1]): 1.4 | Activity (Rattus norvegicus [2]): 1.8

Cc1cc(C)c2c(=O)n(CCN3CCCCC3)sc2c1
Activity (Cavia porcellus [5]): 2.1 | Activity (Cavia porcellus [6]): >21 | Activity (Cavia porcellus [3]): >24 | Activity (Cavia porcellus [4]): >21

COc1cc2sn(CCCCN3CC4CCC(CC4)C3)c(=O)c2cc1OC
Activity (Cavia porcellus [3]): 2.6 | Activity (Cavia porcellus [4]): 5.4 | IC50 (Homo sapiens [7]): 99 µM | IC50 (Homo sapiens [8]): 16 µM | Activity (Rattus norvegicus [9]): 1.4 | Activity (Rattus norvegicus [10]): 2.4

CCN(CC)CCn1sc2cc(Cl)c(Cl)cc2c1=O
Activity (Rattus norvegicus [1]): 0.8 | Activity (Rattus norvegicus [2]): 2.1 | Activity (Rattus norvegicus [11]): 1.2 | Activity (Rattus norvegicus [12]): 6.5

CN(CCn1sc2ccccc2c1=O)c1ccccc1
Activity (Rattus norvegicus [1]): 1 | Activity (Rattus norvegicus [2]): 1.1

O=c1c2ccccc2sn1CCc1ccccn1
IC50 (Homo sapiens [7]): 20 µM | IC50 (Homo sapiens [13]): 12 µM | Activity (Rattus norvegicus [12]): 0.7

O=c1c2cc(Cl)c(Cl)cc2sn1CCc1ccccn1
Activity (Rattus norvegicus [1]): 1 | Activity (Rattus norvegicus [2]): 1

Cc1cc(C)c2c(=O)n(CCCN3CCCCC3)sc2c1
Activity (Cavia porcellus [14]): 6.7 | Activity (Cavia porcellus [3]): 1.4

COc1cc(OC)c2c(=O)n(CCN3CCCCC3)sc2c1
Activity (Cavia porcellus [3]): >27 | Activity (Cavia porcellus [4]): >10

O=c1[nH]sc2ccccc12
IC50 (Homo sapiens [7]): > 200 µM | IC50 (Homo sapiens [13]): 34 µM | Activity (Rattus norvegicus [12]): 1

COc1cc2sn(CCN3CCCC3)c(=O)c2cc1OC
Activity (Rattus norvegicus [1]): 1.1 | Activity (Rattus norvegicus [2]): 1.8

COc1cc(OC)c2c(=O)n(CCN3CCCC3)sc2c1
Activity (Cavia porcellus [3]): 4.6 | Activity (Cavia porcellus [4]): >31

O=c1c2cc(Cl)c(Cl)cc2sn1CCN1CCCCC1
Activity (Rattus norvegicus [1]): 1.2 | Activity (Rattus norvegicus [2]): 1.5

Cc1cc2sn(CCc3ccccn3)c(=O)c2cc1C
Activity (Cavia porcellus [15]): 0.9 | collagen EC50 dose ratio (treated/control) (Cavia porcellus [16]): 0.8

CCCCCn1sc2ccccc2c1=O
Activity (Rattus norvegicus [12]): 1.2

O=c1c2ccccc2sn1CCCN1CCCCC1
Activity (Cavia porcellus [3]): 3.7 | Activity (Cavia porcellus [4]): >26 | IC50 (Homo sapiens [13]): 17 µM | Activity (Rattus norvegicus [9]): 1 | Activity (Rattus norvegicus [10]): 2.4

COc1cc2sn(CCc3ccccn3)c(=O)c2cc1OC
Activity (Cavia porcellus [15]): 1.1 | Activity (Rattus norvegicus [1]): 1.8 | Activity (Rattus norvegicus [2]): 2.8 | collagen EC50 dose ratio (treated/control) (Cavia porcellus [16]): 1.5

O=c1c2ccccc2sn1CCCCN1CCCCC1
Activity (Cavia porcellus [3]): 1.1 | Activity (Cavia porcellus [4]): 3.4

CCN(CC)CCn1sc2cc(C)cc(C)c2c1=O.O=S(=O)(O)c1ccc2ccccc2c1
Activity (Cavia porcellus [17]): 2.8 | collagen EC50 dose ratio (treated/control) (Cavia porcellus [18]): >36

COc1cc2sn(CCCCc3ccccn3)c(=O)c2cc1OC
Activity (Cavia porcellus [15]): 2.4 | collagen EC50 dose ratio (treated/control) (Cavia porcellus [16]): 2.7

O=c1c2ccccc2sn1CCCN1CCCC1
Activity (Cavia porcellus [3]): 2 | Activity (Cavia porcellus [4]): 6.2

CCN(CC)CCn1sc2cc(C)cc(C)c2c1=O
Activity (Cavia porcellus [5]): 2.2 | Dose ratio (treated/control collagen EC50) (Cavia porcellus [6]): >17

COc1cc2sn(CCCc3ccccn3)c(=O)c2cc1OC
Activity (Cavia porcellus [15]): 2.4 | collagen EC50 dose ratio (treated/control) (Cavia porcellus [16]): >27

O=c1c2ccccc2sn1CCO
Activity (Rattus norvegicus [12]): 1.3

O=c1c2ccccc2sn1CCCN1CC2CCC(CC2)C1
Activity (Cavia porcellus [3]): 1.2 | Activity (Cavia porcellus [4]): 1.8

O=c1c2ccccc2sn1-c1ccccn1
Activity (Rattus norvegicus [12]): 0.9

O=c1c2ccccc2sn1-c1ccccc1
Activity (Rattus norvegicus [1]): 0.9 | Activity (Rattus norvegicus [2]): 1.1

O=c1c2ccccc2sn1CCCCN1CC2CCC(CC2)C1
Activity (Cavia porcellus [3]): 1.6 | Activity (Cavia porcellus [4]): 4.1

COc1cc2sn(CCCN3CC4CCC(CC4)C3)c(=O)c2cc1OC
Activity (Cavia porcellus [3]): 0.9 | Activity (Cavia porcellus [4]): 1.6

O=c1c2ccccc2sn1CCCCCN1CCCCC1
Activity (Cavia porcellus [3]): 1.3 | Activity (Cavia porcellus [4]): 1.1

Cc1cc2sn(CCN3CC4CCC(CC4)C3)c(=O)c2cc1C
Activity (Rattus norvegicus [1]): 1.3 | Activity (Rattus norvegicus [19]): 1 | Activity (Cavia porcellus [16]): 0.7 | Activity (Rattus norvegicus [20]): 1

Cc1cc(C)c2c(=O)n(CCN3CCCC3)sc2c1
Activity (Cavia porcellus [21]): > 32 | Activity (Cavia porcellus [22]): > 23 | Activity (Cavia porcellus [3]): >32 | Activity (Cavia porcellus [4]): >23

O=c1c2ccccc2sn1CCN1CCCCC1
Activity (Cavia porcellus [3]): 1.4 | Activity (Cavia porcellus [4]): 5 | Activity (Rattus norvegicus [9]): 1.7 | Activity (Rattus norvegicus [10]): 4

Cc1cc(C)c2c(=O)n(CCCCN3CC4CCC(CC4)C3)sc2c1
Activity (Cavia porcellus [5]): 0.8 | Dose ratio (treated/control collagen EC50) (Cavia porcellus [6]): 1.1

O=c1c2ccccc2sn1CCCCN1CCOCC1
Activity (Cavia porcellus [3]): 1.1 | Activity (Cavia porcellus [4]): 2.4

O=c1c2ccccc2sn1CCCN1CCOCC1
Activity (Cavia porcellus [3]): 1.3 | Activity (Cavia porcellus [4]): 2.5

COc1cc2sn(CCCCN3CCCCC3)c(=O)c2cc1OC
Activity (Cavia porcellus [3]): 1.1 | Activity (Cavia porcellus [4]): 1.6

COc1cc2sn(CCCN3CCCCC3)c(=O)c2cc1OC
Activity (Cavia porcellus [14]): 2.5 | Activity (Cavia porcellus [3]): 1.1

O=c1c2ccccc2sn1CCN1CCOCC1
Activity (Rattus norvegicus [1]): 1 | Activity (Rattus norvegicus [2]): 1

Cc1cc(C)c2c(=O)n(CCc3ccccn3)sc2c1
Activity (Cavia porcellus [5]): 1 | Dose ratio (treated/control collagen EC50) (Cavia porcellus [6]): 1.6

COc1cc2sn(CCCCCCN3CC4CCC(CC4)C3)c(=O)c2cc1OC
Activity (Cavia porcellus [17]): 1.1 | collagen EC50 dose ratio (treated/control) (Cavia porcellus [18]): 2

COc1cc2sn(CCCCCN3CC4CCC(CC4)C3)c(=O)c2cc1OC
Activity (Cavia porcellus [17]): 1.7 | collagen EC50 dose ratio (treated/control) (Cavia porcellus [18]): 4.1

Cc1cc2sn(CCN3CCCC3)c(=O)c2cc1C
Activity (Cavia porcellus [15]): 1.9 | Activity (Rattus norvegicus [1]): 1.4 | Activity (Rattus norvegicus [2]): 2.7 | Activity (Cavia porcellus [16]): > 10

COc1cc2sn(CCN3CCCCC3)c(=O)c2cc1OC
Activity (Cavia porcellus [15]): 1.9 | Activity (Rattus norvegicus [1]): 1.1 | Activity (Rattus norvegicus [2]): 2.2 | collagen EC50 dose ratio (treated/control) (Cavia porcellus [16]): 7.3

O=c1c2cc(Cl)c(Cl)cc2sn1CCN1CC2CCC(CC2)C1
Activity (Rattus norvegicus [12]): 1
